“And” between values parts separate entries of the source, which are not always exact repeats. Equal entries are not always repeated. Records with an inconclusive call do not appear. The source made the active and inactive calls.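 The calls were made as follows: active = fitted dose curve passes 500% activation at or below the top valid tested dose; inconclusive = no clear call, values can overlap the other calls; inactive = the rest, opposite-direction activity included.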
test system: not listed separately; test: HRE-luciferase activation under added iron, dose response, mechanism study for HIF activator project, cell-based, iron medium, luminescence, U2OS, dry powder (AID 493228); conditions: U2OS HRE-luciferase reporter, iron medium, luminescence; at 38 µM (top of the series)
Method in brief: (§1)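 Test system: U2OS 3×HRE-luciferase reporter cells. Amount: 6,000 cells/well. Doses: 8-point dilution series in 3-fold steps. Times: cells plated 24 h before dosing, compound exposure 24 h at 37 °C. Measured by: Steady-Glo luminescence.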

Compound | activation
O=C(c1cc(-c2ccccc2)on1)N1CCC(N2CCOCC2)CC1 | 9.93% (inactive)
N#CC1(c2ccccc2)CCN(Cc2ccc(O)c3ncccc23)CC1 | 10.5% (inactive)
Oc1ccc(CNC2CCc3ccccc32)c2cccnc12 (stereo not given) | -90.3% (inactive)
CC(C)(C)OC(=O)N1CCN(Cc2ccc(O)c3ncccc23)CC1 | 10.8% (inactive)
c1ccc(-c2cnc(Nc3nc(-c4ccccn4)nnc3-c3ccccc3)s2)cc1 | -26.9% (inactive)
O=C(NCc1ccccc1)c1cc(-c2ccccc2)on1 | 65.7% (inactive)
O=C(Nc1nc(-c2ccccc2)cs1)c1cc(-c2ccccc2)on1 | -5.37% (inactive)
O=C(c1cc(-c2ccccc2)on1)N1CCN(c2ccncc2)CC1 | -9.52% (inactive)
Oc1ccc(CN2CCc3ccccc3C2)c2cccnc12 | -88.2% (inactive) and -90.7% (inactive)
Cc1ccc(CNC(=O)c2cc(-c3ccccc3)on2)cc1 | 13.2% (inactive)
O=C(Nc1ccc2ccccc2n1)c1cc(-c2ccccc2)on1 | 10.3% (inactive)
O=C(Nc1nnc(-c2ccccc2)s1)c1cc(-c2ccccc2)on1 | -5.78% (inactive)
OCCCNc1nc(-c2ccccn2)nnc1-c1ccccc1 | 310% (inactive)
C=CCNc1nc(-c2ccccn2)nnc1-c1ccccc1 | 288% (inactive)
CN(C)c1nc(-c2ccccn2)nnc1-c1ccccc1 | 80.9% (inactive)
Oc1ccc(CN2CCC3CCCCC3C2)c2cccnc12 (stereo not given) | -92.3% (inactive)
c1ccc(-c2nnc(-c3ccccn3)nc2NCC2CCOCC2)cc1 | 226% (inactive)
c1ccc(-c2nnc(-c3ccccn3)nc2NCCCN2CCOCC2)cc1 | 168% (inactive)
O=C(NC1CCc2ccccc2C1)c1cc(-c2ccccc2)on1 (stereo not given) | 2.06% (inactive)
Cn1c(-c2ccccc2)cnc1NC(=O)c1cc(-c2ccccc2)on1 | 23.2% (inactive)
CC(C)(C)c1ccc(CNc2nc(-c3ccccn3)nnc2-c2ccccc2)cc1 | 246% (inactive)
c1ccc(-c2nnc(-c3ccccn3)nc2N2CCC(C3CCCCC3)C2)cc1 (stereo not given) | 17.7% (inactive)
c1ccc(-c2nnc(-c3ccccn3)nc2NCc2cccnc2)cc1 | 402% (inactive)
c1ccc(-c2nnc(Nc3nc(-c4ccccn4)nnc3-c3ccccc3)s2)cc1 | 67% (inactive)
O=C(Nc1cn2ccccc2n1)c1cc(-c2ccccc2)on1 | 36% (inactive)
Cc1cccc(Nc2nc(-c3ccccn3)nnc2-c2ccccc2)n1 | 306% (inactive)
Cc1ccc(Nc2nc(-c3ccccn3)nnc2-c2ccccc2)cn1 | 473% (inactive)
CN(C)CCNC(=O)c1cc(-c2ccccc2)on1 | 36.8% (inactive)

Compound | activation
COc1ccccc1N1CCN(Cc2ccc(O)c3ncccc23)CC1 | -77.4% (inactive)
O=C(NCCN1CCCCC1)c1cc(-c2ccccc2)on1 | 64.1% (inactive)
Cc1ccccc1CNC(=O)c1cc(-c2ccccc2)on1 | 40.9% (inactive)
CN1CCN(c2nc(-c3ccccn3)nnc2-c2ccccc2)CC1 | 315% (inactive)
Oc1ccc(CNC2Cc3ccccc3C2)c2cccnc12 | -87.7% (inactive)
c1ccc(-c2nnc(-c3ccccn3)nc2NCCc2ccccn2)cc1 | 460% (inactive)
O=C(NC1Cc2ccccc2C1)c1cc(-c2ccccc2)on1 | 175% (inactive)
c1ccc(-c2nnc(-c3ccccn3)nc2NCC2CC2)cc1 | 392% (inactive)
c1ccc(-c2cccc(CNc3nc(-c4ccccn4)nnc3-c3ccccc3)c2)cc1 | 113% (inactive)
c1ccc(-c2nnc(-c3ccccn3)nc2N2CCC(c3ccccc3)C2)cc1 (stereo not given) | 313% (inactive)
O=C(Nc1ncc(-c2ccccc2)o1)c1cc(-c2ccccc2)on1 | 22.7% (inactive)
c1ccc(-c2nnc(-c3ccccn3)nc2Nc2nc3ccccc3s2)cc1 | -17.3% (inactive)
Cc1cccc(NC(=O)c2cc(-c3ccccc3)on2)n1 | 47.5% (inactive)
Cn1c(-c2ccccc2)cnc1Nc1nc(-c2ccccn2)nnc1-c1ccccc1 | -7.02% (inactive)
O=C(c1cc(-c2ccccc2)on1)N1CCC(N2CCCC2)CC1 | 0.413% (inactive)
CN1CCN(C(=O)c2cc(-c3ccccc3)on2)CC1 | 4.95% (inactive)
Cc1ccc(NC(=O)c2cc(-c3ccccc3)on2)cn1 | -1.64% (inactive)
c1ccc(-c2nnc(-c3ccccn3)nc2Nc2cnc3ccccc3n2)cc1 | 299% (inactive)
C[C@@H](Nc1nc(-c2ccccn2)nnc1-c1ccccc1)C1CCCCC1 | 419% (inactive)
Cn1c(NC(=O)c2cc(-c3ccccc3)on2)nc2ccccc21 | 4.17% (inactive)
O=C(Nc1nc2ccccc2s1)c1cc(-c2ccccc2)on1 | 22.7% (inactive)
OCC1CCN(Cc2ccc(O)c3ncccc23)CC1 | -91.5% (inactive)
c1ccc(-c2csc(Nc3nc(-c4ccccn4)nnc3-c3ccccc3)n2)cc1 | 73.9% (inactive)
O=C(Nc1ncc2ccccc2n1)c1cc(-c2ccccc2)on1 | 196% (inactive)
O=C(Nc1cnc2ccccc2c1)c1cc(-c2ccccc2)on1 | 26% (inactive)
Oc1ccc(CN2CCC(Cc3ccccc3)CC2)c2cccnc12 | 27% (inactive)
CC1CN(Cc2ccc(O)c3ncccc23)CC(C)O1 (stereo not given) | -85.2% (inactive)

test system: U2OS HRE-luciferase reporter, iron medium, luminescence; test: as above; conditions: not given
Method in brief: as §1

Compound | AC50
C[C@@H](Nc1nc(-c2ccccn2)nnc1-c1ccccc1)c1ccccc1 | 20.7 µM
c1ccc(-c2nnc(-c3ccccn3)nc2NCCN2CCOCC2)cc1 | 31.7 µM
COc1cccc(CNc2nc(-c3ccccn3)nnc2-c2ccccc2)c1 | 22.8 µM
c1ccc(-c2ccc(CNc3nc(-c4ccccn4)nnc3-c3ccccc3)cc2)cc1 | 9.24 µM
CC(C)(C)CCNC(=O)c1cc(-c2ccccc2)on1 | 23.1 µM
O=C(NCCCCO)c1cc(-c2ccccc2)on1 | 2.72 µM
CCCCNC(=O)c1cc(-c2ccccc2)on1 | 7.93 µM
O=C(NCCCn1ccnc1)c1cc(-c2ccccc2)on1 | 6.23 µM
CC(Nc1nc(-c2ccccn2)nnc1-c1ccccc1)c1ccccc1 (stereo not given) | 23.2 µM
CC(C)(C)CCNc1nc(-c2ccccn2)nnc1-c1ccccc1 | 17 µM and 16.2 µM
c1ccc(-c2nnc(-c3ccccn3)nc2NCC2CCCCC2)cc1 | 18.2 µM
Cc1cccc(CNc2nc(-c3ccccn3)nnc2-c2ccccc2)c1 | 17.3 µM
Clc1cccc(CNc2nc(-c3ccccn3)nnc2-c2ccccc2)c1 | 17.9 µM
O=C(NCCCO)c1cc(-c2ccccc2)on1 | 7.47 µM
Cc1ccc(CNc2nc(-c3ccccn3)nnc2-c2ccccc2)cc1C | 13.6 µM
O=C(NCCCN1CCOCC1)c1cc(-c2ccccc2)on1 | 12 µM
c1ccc(-c2nnc(-c3ccccn3)nc2N2CCC(N3CCOCC3)CC2)cc1 | 36 µM
c1ccc(CNc2nc(-c3ccccn3)nnc2-c2ccccc2)cc1 | 17 µM
COc1ccc(CNc2nc(-c3ccccn3)nnc2-c2ccccc2)cc1 | 14.3 µM
c1ccc(-c2nnc(-c3ccccn3)nc2NCc2ccccn2)cc1 | 27.7 µM
O=C(NCC1CC1)c1cc(-c2ccccc2)on1 | 7.37 µM
c1ccc(CCNc2nc(-c3ccccn3)nnc2-c2ccccc2)cc1 | 20.9 µM
O=C(NCCN1CCOCC1)c1cc(-c2ccccc2)on1 | 12.4 µM
Cc1ccccc1CNc1nc(-c2ccccn2)nnc1-c1ccccc1 | 25 µM
C[C@H](Nc1nc(-c2ccccn2)nnc1-c1ccccc1)C1CCCCC1 | 18.9 µM
